In ChEMBL document CHEMBL5107946, “SF5- and SCF3-substituted tetrahydroquinoline compounds as potent bactericidal agents against multidrug-resistant persister Gram-positive bacteria” (RSC Med Chem, 2021):
Active and inactive are the calls of the source.

Assays:
[1] = test system: Staphylococcus aureus; test: Antibacterial activity against Staphylococcus aureus ATCC 25923 assessed as bacterial growth inhibition incubated for 18 to 20 hrs by CLSI based broth microdilution assay; type: functional; details: time 18-20 hrs
In short: (§1)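 CLSI broth microdilution; compounds and control antibiotics made up at 10 mg mL−1 in DMSO (stock), serially diluted 1:2 across the plate. Inoculum adjusted to 0.5 McFarland, then diluted 1:100 into wells. Plates incubated static at 37 °C for 18–20 h before MIC read.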

[2] = test system: Staphylococcus aureus; test: Bactericidal activity against methicillin-resistant Staphylococcus aureus ATCC 33592 assessed as reduction in colony forming unit incubated for 20 hrs; type: functional
In short: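 Follows the broth microdilution MIC plate. 4 μL taken from each well without growth, spotted in duplicate on tryptic soy agar and incubated static at 37 °C for 20 h. MBC taken as the concentration giving 99.9% reduction in CFU.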

[3] = test system: Staphylococcus aureus; test: Antibacterial activity against methicillin-resistant Staphylococcus aureus USA300 (ARLG 1561) assessed as bacterial growth inhibition incubated for 18 to 20 hrs by CLSI based broth microdilution assay; type: functional; details: time 18-20 hrs; in short: as §1
[4] = test system: Staphylococcus aureus; test: Antibacterial activity against methicillin-resistant Staphylococcus aureus USA300 (ARLG 1568) assessed as bacterial growth inhibition incubated for 18 to 20 hrs by CLSI based broth microdilution assay; type: functional; details: time 18-20 hrs; in short: as §1
[5] = test system: Staphylococcus aureus; test: Antibacterial activity against methicillin-resistant Staphylococcus aureus USA300 (ARLG 1569) assessed as bacterial growth inhibition incubated for 18 to 20 hrs by CLSI based broth microdilution assay; type: functional; details: time 18-20 hrs; in short: as §1
[6] = test system: Staphylococcus aureus; test: Antibacterial activity against methicillin-resistant Staphylococcus aureus ST239 (ARLG 1644) assessed as bacterial growth inhibition incubated for 18 to 20 hrs by CLSI based broth microdilution assay; type: functional; details: time 18-20 hrs; in short: as §1
[7] = test system: Staphylococcus aureus; test: Antibacterial activity against methicillin-resistant Staphylococcus aureus ST1312 (ARLG 1649) assessed as bacterial growth inhibition incubated for 18 to 20 hrs by CLSI based broth microdilution assay; type: functional; details: time 18-20 hrs; in short: as §1
[8] = test system: Staphylococcus aureus; test: Antibacterial activity against methicillin-resistant Staphylococcus aureus ST239 (ARLG 1665) assessed as bacterial growth inhibition incubated for 18 to 20 hrs by CLSI based broth microdilution assay; type: functional; details: time 18-20 hrs; in short: as §1
[9] = test system: Cell membrane; test: Induction of cell membrane permeability in Staphylococcus aureus ATCC 25923 at 1 ug/ml incubated for […] by Sytox green based fluorescence method; details: dose 1.0 µg/ml
In short: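 Exponential-phase cells (OD600 0.2–0.3) washed three times in PBS and resuspended in PBS + 10% TSB. Sytox green added to 5 μM final and equilibrated 15–30 min in the dark. Fluorescence (ex 504/em 522 nm) read for 10 min baseline, then every 3 min for 3 h after addition. Run in triplicate; 1% Triton X-100 as positive control.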

[10] = test system: Cell membrane; test: Induction of cell membrane disruption in Staphylococcus aureus ATCC 25923 at 4 ug/ml incubated for 4 hrs by scanning electron microscopy; details: dose 4.0 µg/ml
In short: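 Cells grown overnight in TSB, diluted 1:100 and grown to OD600 0.4, then treated for 4 h; bithionol 10 μg mL−1 as positive control, DMSO as negative control. Fixed in chilled 2.5% glutaraldehyde in 0.1 M cacodylate, post-fixed in 1% OsO4, ethanol-dehydrated, dried with HMDS and platinum-coated. Imaged at 5 kV.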

[11] = test system: Enterococcus faecium; test: Bactericidal activity against vancomycin-resistant Enterococcus faecium ATCC 700221 assessed as reduction in colony forming unit incubated for 20 hrs; details: ATCC 700221, 20 h

FC(F)(F)c1n[nH]cc1[C@@H]1Nc2ccc(S(F)(F)(F)(F)F)cc2[C@H]2[C@@H]3CC[C@@H](C3)[C@H]21
4 mg/L: MBC [2] | MBC [11]
active: Activity [9] | Activity [10]
2 mg/L: MIC [1] | MIC [3] | MIC [4] | MIC [5] | MIC [6] | MIC [7] | MIC [8]
